Laboratory results reported in ChEMBL document CHEMBL4359879, “Synthesis and evaluation of 2-carboxy indole derivatives as potent and selective anti-leukemic agents” (Eur J Med Chem, 2019).
The source made the active and inactive calls. The rule behind the calls is not given here.

Legend:
[1] = biological target: T1, Tubulin (Homo sapiens) (UniProt P68371+Q9H4B7+P0DPH7+P68366+Q13509+Q71U36+P04350+Q3ZCM7+P07437+P68363+Q9BQE3+Q6PEY2+Q13885+Q9BVA1+Q9BUF5); assay: Induction of microtubule network depolymerization in human HeLa cells at 1 uM incubated for 18 hrs by DAPI staining based fluorescence microscopic method; type: cell-based
Procedure, shortened: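 HeLa cells (100,000/mL) cultured overnight on glass-bottom dishes, then exposed to 500 nM or 1 μM, or DMSO, for 18 h. Permeabilized (0.5% Triton X-100) and fixed (3.7% formaldehyde). Stained overnight at 4 °C with anti-β-tubulin, then Alexa Fluor 647 secondary for 1 h at room temperature, and DAPI 1 μg/mL for 10 min. Examined by fluorescence microscopy.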

[2] = tested on: HL-60; assay: Induction of cell cycle arrest in human HL60 cells assessed as accumulation of cells at G0/G1 phase at EC50 incubated for 12 hrs by PI staining based flow cytometric analysis (reference value: 56.3%); type: functional
[3] = tested on: HL-60; assay: Effect on human HL60 cells assessed as fold change in TM2D3 gene expression at 1.085 uM incubated for 6 hrs by microarray-based method; type: functional
Procedure, shortened: (§1)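 HL60 cells were treated in triplicate with 1.085 µM or vehicle for 6 h. Total RNA was extracted with on-column DNase treatment and profiled on expression arrays.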

[4] = tested on: HL-60; assay: Induction of cell cycle arrest in human HL60 cells assessed as accumulation of cells at G2/M phase at EC50 by PI staining based flow cytometric analysis; type: functional; conditions: TDE = time-dependent effect
[5] = tested on: HL-60; assay: Effect on human HL60 cells assessed as fold change in SPRY1 gene expression at 1.085 uM incubated for 6 hrs by microarray-based method; type: functional; procedure, shortened: as §1
[6] = tested on: HL-60; assay: Effect on human HL60 cells assessed as fold change in TRPM2 gene expression at 1.085 uM incubated for 6 hrs by microarray-based method; type: functional
[7] = tested on: HL-60; assay: Induction of cell cycle arrest in human HL60 cells assessed as increase in accumulation of cells at sub G1 phase at EC50 by PI staining based flow cytometric analysis; type: functional; conditions: TDE = time-dependent effect
[8] = tested on: HL-60; assay: Induction of cell cycle arrest in human HL60 cells assessed as accumulation of cells at G2/M phase at EC50 incubated for 18 hrs by PI staining based flow cytometric analysis (reference value: 23.0%); type: functional
[9] = tested on: RS4-11; assay: Induction of cell cycle arrest in human RS4:11 cells assessed as decrease in accumulation at G1 phase at 300 nM incubated for 18 hrs by BrdU/propidium iodide staining based flow cytometric analysis; type: functional
Procedure, shortened: (§2)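 RS4;11 cells treated with 300 nM or DMSO vehicle for 18 h, then pulsed with 10 μM BrdU for 1 h. Harvested cells immunostained for BrdU/PI (cell cycle), γH2AX (DNA damage) and PARP (apoptosis). Multicolor flow cytometry gated G1, sub-G2-like, G2/M and sub-G0/G1 populations.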

[10] = tested on: RS4-11; assay: Induction of cell cycle arrest in human RS4:11 cells assessed as effect on S phase at 300 nM incubated for 18 hrs by BrdU/propidium iodide staining based flow cytometric analysis; type: functional; procedure, shortened: as §2
[11] = tested on: RS4-11; assay: Induction of apoptosis in human RS4:11 cells assessed as accumulation of cells at G1 phase at 300 nM incubated for 18 hrs in presence of PARP antibody by immunofluorescent staining based flow cytometric analysis relative to control; type: functional; procedure, shortened: as §2
[12] = tested on: CCRF-CEM; assay: Induction of apoptosis in human CEM cells at 300 nM incubated for 18 hrs by Annexin V-FITC/propidium iodide staining-based flow cytometric analysis; type: functional, cell-based
Procedure, shortened: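 CEM, HL60 or RS4;11 cells (5×10^5) treated with 300 nM or vehicle for 18 h. Stained with FITC-Annexin V in binding buffer for 15 min at 37 °C, then PI (5 μg/mL) for 3 min. Analyzed by flow cytometry.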

[13] = tested on: HL-60; assay: Effect on human HL60 cells assessed as fold change in NPIPB8 gene expression at 1.085 uM incubated for 6 hrs by microarray-based method; type: functional; procedure, shortened: as §1
[14] = tested on: HL-60; assay: Effect on human HL60 cells assessed as fold change in CELF2 gene expression at 1.085 uM incubated for 6 hrs by microarray-based method; type: functional; procedure, shortened: as §1
[15] = tested on: HL-60; assay: Induction of cell cycle arrest in human HL60 cells assessed as accumulation of cells at G0/G1 phase at EC50 incubated for 18 hrs by PI staining based flow cytometric analysis (reference value: 56.3%); type: functional
[16] = tested on: HL-60; assay: Effect on human HL60 cells assessed as fold change in FOXJ2 gene expression at 1.085 uM incubated for 6 hrs by microarray-based method; type: functional; procedure, shortened: as §1
[17] = tested on: HL-60; assay: Effect on human HL60 cells assessed as fold change in GDF10 gene expression at 1.085 uM incubated for 6 hrs by microarray-based method; type: functional; procedure, shortened: as §1
[18] = tested on: HL-60; assay: Induction of differentiation in human HL60 cells assessed as increase in CD11b positive cells incubated for 48 hrs by 7-AAD staining-based flow cytometric analysis; type: functional, cell-based
Procedure, shortened: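 Vitamin D3 at 100 nM and ATRA at 2 μM served as positive controls. Stained with APC anti-CD11b and PE anti-CD14 for 30 min at 4 °C, then 7-AAD.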

[19] = tested on: HL-60; assay: Effect on human HL60 cells assessed as fold change in C7orf43 gene expression at 1.085 uM incubated for 6 hrs by microarray-based method; type: functional; procedure, shortened: as §1
[20] = tested on: HL-60; assay: Effect on human HL60 cells assessed as fold change in FBXO25 gene expression at 1.085 uM incubated for 6 hrs by microarray-based method; type: functional; procedure, shortened: as §1
[21] = tested on: HL-60; assay: Effect on human HL60 cells assessed as fold change in USP24 gene expression at 1.085 uM incubated for 6 hrs by microarray-based method; type: functional
[22] = tested on: HL-60; assay: Effect on human HL60 cells assessed as fold change in TBCC gene expression at 1.085 uM incubated for 6 hrs by microarray-based method; type: functional; procedure, shortened: as §1
[23] = tested on: HL-60; assay: Effect on human HL60 cells assessed as fold change in TAS1R1 gene expression at 1.085 uM incubated for 6 hrs by microarray-based method; type: functional; procedure, shortened: as §1
[24] = tested on: HL-60; assay: Induction of cell cycle arrest in human HL60 cells assessed as accumulation of cells at sub G0/G1 phase at EC50 incubated for 12 hrs by PI staining based flow cytometric analysis (reference value: 1.67%); type: functional
[25] = tested on: HL-60; assay: Effect on human HL60 cells assessed as fold change in GPSM2 gene expression at 1.085 uM incubated for 6 hrs by microarray-based method; type: functional; procedure, shortened: as §1
[26] = tested on: HL-60; assay: Effect on human HL60 cells assessed as fold change in HOXB-AS3 gene expression at 1.085 uM incubated for 6 hrs by microarray-based method; type: functional; procedure, shortened: as §1
[27] = tested on: HL-60; assay: Effect on human HL60 cells assessed as fold change in GDAP1 gene expression at 1.085 uM incubated for 6 hrs by microarray-based method; type: functional; procedure, shortened: as §1
[28] = tested on: HL-60; assay: Induction of cell cycle arrest in human HL60 cells assessed as accumulation of cells at S phase at EC50 incubated for 18 hrs by PI staining based flow cytometric analysis (reference value: 19.0%); type: functional
[29] = biological target: T1, Tubulin (Homo sapiens); assay: Inhibition of tubulin polymerization in human CEM cells at 300 nM by Western blot analysis; type: cell-based; conditions: TDE = time-dependent effect
Procedure, shortened: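 Leukemia cells (RS4;11, CEM, HL60) treated with 300 nM for 0, 15, 30, 60 and 360 min. Western blotting for β-tubulin and p53, with lamin B1 as loading control and chemiluminescent detection.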

## COC(=O)c1[nH]c2cc(OC)ccc2c1-c1ccc(C(F)(F)F)cc1
[1]
  Activity: Active
[2]
  Activity: 20.8%
[3]
  fold change (FC): -1.65
[4]
  Activity: Tde
[5]
  fold change (FC): -1.5
[6]
  fold change (FC): 2.21
[7]
  Activity: Tde
[8]
  Activity: 56.3%
[9]
  Activity: Active
[10]
  Activity: inactive
[11]
  Activity: 7%
[12]
  Activity: Active
[13]
  fold change (FC): 1.5
[14]
  fold change (FC): 1.56
[15]
  Activity: 10.6%
[16]
  fold change (FC): 1.62
[17]
  fold change (FC): -1.56
[18]
  Activity: Dose-dependent effect
[19]
  fold change (FC): -1.72
[20]
  fold change (FC): 1.71
[21]
  fold change (FC): 1.74
[22]
  fold change (FC): -1.54
[23]
  fold change (FC): -1.51
[24]
  Activity: 12.1%
[25]
  fold change (FC): 1.62
[26]
  fold change (FC): -1.54
[27]
  fold change (FC): -1.61
[28]
  Activity: 8.92%
[29]
  inhibition: Tde
